# Results taken from ChEMBL document CHEMBL2169836 (J Med Chem, 2012).
# How the values were obtained:
# [1] = target: Sodium/hydrogen exchanger 1 (Homo sapiens, UniProt P19634); experiment: Inhibition of NHE1 in human HT-29 cells assessed as intracellular pH change after 30 mins; format: cell-based
# [2] = Permeability of the compound by PAMPA; format: ADME; settings: read-out: permeability
# In short: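 Donor buffers were set to pH 5.0, 6.2 and 7.4 with NaOH, and ASB7.4 buffer was used as acceptor. Filters (0.45 pore, 125 μm thick) were lipid-coated. A 10 mM DMSO stock was diluted to 41.7 μM in donor buffer. The sandwich was incubated 4 h without stirring. Reference, donor and acceptor concentrations were read in duplicate by UV plate reader, and ratings were assigned from permeation velocity.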
# Cytochrome P450 2D6 = Cytochrome P450 2D6 (Homo sapiens, UniProt P10635); experiment: Inhibition of CYP2D6 in human liver microsomes using 3-[2-(N,N-diethyl-N-methylamino)ethyl]-7- methoxy-4-methylcoumarin as substrate after 45 mins by LC/MS/MS analysis; format: ADME, Microsome
# Chain of Cytochrome P450 2D6 (P10635 whole entry): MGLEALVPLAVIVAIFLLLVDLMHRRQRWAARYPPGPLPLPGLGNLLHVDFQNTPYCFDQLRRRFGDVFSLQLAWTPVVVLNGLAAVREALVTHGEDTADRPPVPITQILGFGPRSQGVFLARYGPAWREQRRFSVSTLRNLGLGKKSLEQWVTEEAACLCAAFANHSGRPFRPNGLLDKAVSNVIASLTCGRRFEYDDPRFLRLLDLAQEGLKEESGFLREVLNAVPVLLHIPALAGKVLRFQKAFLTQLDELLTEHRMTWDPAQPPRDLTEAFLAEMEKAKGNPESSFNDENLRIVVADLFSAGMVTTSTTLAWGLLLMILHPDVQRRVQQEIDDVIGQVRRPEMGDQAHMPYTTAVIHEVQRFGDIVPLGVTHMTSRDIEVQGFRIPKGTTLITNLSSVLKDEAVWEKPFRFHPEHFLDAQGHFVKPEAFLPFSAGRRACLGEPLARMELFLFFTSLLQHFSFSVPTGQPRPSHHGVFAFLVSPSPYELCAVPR
# Cytochrome P450 2C19 = Cytochrome P450 2C19 (Homo sapiens, UniProt P33261); experiment: Inhibition of CYP2C19 in human liver microsomes using 7-ethoxy-3-cyanocoumarin as substrate after 45 mins by LC/MS/MS analysis; format: ADME, Microsome
# Chain of Cytochrome P450 2C19 (P33261 whole entry): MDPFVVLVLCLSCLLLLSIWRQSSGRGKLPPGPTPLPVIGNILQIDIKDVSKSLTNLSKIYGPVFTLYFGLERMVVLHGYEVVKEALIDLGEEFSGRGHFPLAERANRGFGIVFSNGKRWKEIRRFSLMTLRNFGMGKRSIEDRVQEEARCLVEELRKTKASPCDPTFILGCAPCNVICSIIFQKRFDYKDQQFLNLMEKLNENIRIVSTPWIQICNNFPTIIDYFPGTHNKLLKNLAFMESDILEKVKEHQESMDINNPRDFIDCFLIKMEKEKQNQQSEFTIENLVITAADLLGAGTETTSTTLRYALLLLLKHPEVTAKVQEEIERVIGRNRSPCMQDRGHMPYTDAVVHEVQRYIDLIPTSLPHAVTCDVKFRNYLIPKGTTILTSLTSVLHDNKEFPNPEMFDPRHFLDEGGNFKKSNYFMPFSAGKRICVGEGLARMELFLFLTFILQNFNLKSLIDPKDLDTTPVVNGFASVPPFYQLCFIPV
# Cytochrome P450 3A4 = Cytochrome P450 3A4 (Homo sapiens, UniProt P08684); experiment: Inhibition of CYP3A4 in human liver microsomes using 7-benzyloxy-4-(trifluoromethyl)-coumarin as substrate after 30 mins by LC/MS/MS analysis; format: ADME, Microsome
# Chain of Cytochrome P450 3A4 (P08684 whole entry): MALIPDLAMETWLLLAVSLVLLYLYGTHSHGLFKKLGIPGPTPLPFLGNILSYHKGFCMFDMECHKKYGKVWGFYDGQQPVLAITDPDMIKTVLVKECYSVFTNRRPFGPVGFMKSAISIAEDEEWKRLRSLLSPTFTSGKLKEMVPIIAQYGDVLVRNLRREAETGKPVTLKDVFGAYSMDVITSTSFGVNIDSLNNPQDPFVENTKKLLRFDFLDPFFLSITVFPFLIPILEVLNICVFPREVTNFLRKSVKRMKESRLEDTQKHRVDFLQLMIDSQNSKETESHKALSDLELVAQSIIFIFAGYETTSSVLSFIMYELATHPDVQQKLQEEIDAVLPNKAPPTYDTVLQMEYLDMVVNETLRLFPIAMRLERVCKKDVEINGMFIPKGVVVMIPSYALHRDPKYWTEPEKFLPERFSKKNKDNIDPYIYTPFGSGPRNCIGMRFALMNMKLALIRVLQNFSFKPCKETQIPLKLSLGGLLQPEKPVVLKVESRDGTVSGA
# [3] = Metabolic stability in rat liver microsomes at 1 uM up to 60 mins by LC/MS/MS analysis relative to hepatic blood flow; format: ADME, Microsome; settings: read-out: Stability
# Cytochrome P450 2C9 = Cytochrome P450 2C9 (Homo sapiens, UniProt P11712); experiment: Inhibition of CYP2C9 in human liver microsomes using 7-methoxy-4-(trifluoromethyl)-coumarin as substrate after 45 mins by LC/MS/MS analysis; format: ADME, Microsome
# Chain of Cytochrome P450 2C9 (P11712 whole entry): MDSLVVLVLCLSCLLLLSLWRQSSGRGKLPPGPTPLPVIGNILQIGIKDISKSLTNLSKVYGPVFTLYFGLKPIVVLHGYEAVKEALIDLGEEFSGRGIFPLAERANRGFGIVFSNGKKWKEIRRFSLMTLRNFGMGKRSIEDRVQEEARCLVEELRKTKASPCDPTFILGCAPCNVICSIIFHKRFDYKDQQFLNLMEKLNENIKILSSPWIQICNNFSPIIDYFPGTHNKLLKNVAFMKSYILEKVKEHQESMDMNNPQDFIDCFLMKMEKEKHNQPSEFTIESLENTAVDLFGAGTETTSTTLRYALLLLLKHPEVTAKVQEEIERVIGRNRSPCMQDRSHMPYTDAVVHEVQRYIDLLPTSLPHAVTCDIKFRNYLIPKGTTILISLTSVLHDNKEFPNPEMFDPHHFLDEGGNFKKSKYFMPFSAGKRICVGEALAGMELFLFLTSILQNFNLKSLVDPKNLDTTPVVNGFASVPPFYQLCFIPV
# [4] = Metabolic stability in human liver microsomes at 1 uM up to 60 mins by LC/MS/MS analysis relative to hepatic blood flow; format: ADME, Microsome; settings: read-out: Stability
# [5] = target: Voltage-gated inwardly rectifying potassium channel KCNH2 (Homo sapiens, UniProt Q12809); experiment: Inhibition of human ERG expressed in HEK 293 cells by PatchXpress assay; format: cell-based, HEK293
# Chain of Voltage-gated inwardly rectifying potassium channel KCNH2 (Q12809 whole entry): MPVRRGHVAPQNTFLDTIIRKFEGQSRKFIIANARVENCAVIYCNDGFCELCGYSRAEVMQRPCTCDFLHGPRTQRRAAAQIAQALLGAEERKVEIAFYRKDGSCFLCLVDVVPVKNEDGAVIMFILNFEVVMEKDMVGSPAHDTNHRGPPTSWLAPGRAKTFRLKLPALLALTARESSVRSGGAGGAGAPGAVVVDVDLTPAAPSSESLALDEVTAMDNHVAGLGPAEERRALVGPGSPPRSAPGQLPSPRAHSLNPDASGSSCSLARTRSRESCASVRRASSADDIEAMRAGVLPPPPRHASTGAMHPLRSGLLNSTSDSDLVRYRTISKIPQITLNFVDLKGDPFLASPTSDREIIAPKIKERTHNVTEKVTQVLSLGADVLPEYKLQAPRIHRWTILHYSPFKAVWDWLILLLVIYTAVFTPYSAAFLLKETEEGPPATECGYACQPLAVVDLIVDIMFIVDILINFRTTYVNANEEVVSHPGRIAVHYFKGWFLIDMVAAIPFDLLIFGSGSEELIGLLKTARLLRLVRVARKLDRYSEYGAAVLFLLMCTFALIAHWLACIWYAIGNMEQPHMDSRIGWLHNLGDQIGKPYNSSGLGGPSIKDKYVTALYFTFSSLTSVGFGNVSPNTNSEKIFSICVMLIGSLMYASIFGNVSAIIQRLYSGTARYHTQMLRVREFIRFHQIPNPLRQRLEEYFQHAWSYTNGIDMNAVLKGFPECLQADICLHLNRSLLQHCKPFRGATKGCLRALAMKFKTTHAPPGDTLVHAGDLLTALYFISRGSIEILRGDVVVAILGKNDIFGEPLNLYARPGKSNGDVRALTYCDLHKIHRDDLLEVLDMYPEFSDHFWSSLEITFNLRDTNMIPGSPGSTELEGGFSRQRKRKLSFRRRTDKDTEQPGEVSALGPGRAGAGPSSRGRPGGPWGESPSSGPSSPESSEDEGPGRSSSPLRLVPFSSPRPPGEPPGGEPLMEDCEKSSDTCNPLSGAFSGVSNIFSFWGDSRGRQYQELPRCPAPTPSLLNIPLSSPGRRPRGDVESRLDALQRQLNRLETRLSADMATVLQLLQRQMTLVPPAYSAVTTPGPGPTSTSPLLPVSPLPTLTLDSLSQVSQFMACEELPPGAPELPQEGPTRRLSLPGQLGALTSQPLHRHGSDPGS
# Rattus norvegicus = experiment: Clearance in jugular and femoral vein precannulated Sprague-Dawley rat at 1 mg/kg, iv by LC/MS/MS analysis relative to hepatic blood flow; format: ADME, organism-based, Liver; set-up: dose 1 mg/kg, route intravenous; settings: in vivo
# [6] = Mean resident time in jugular and femoral vein precannulated Sprague-Dawley rat at 1 mg/kg, iv by LC/MS/MS analysis; format: ADME, organism-based; set-up: dose 1 mg/kg, route intravenous; settings: in vivo
# [7] = Oral bioavailability in jugular and femoral vein precannulated Sprague-Dawley rat plasma at 5 mg/kg by LC/MS/MS analysis; format: ADME, organism-based
# [8] = Volume of distribution at steady state in jugular and femoral vein precannulated Sprague-Dawley rat at 1 mg/kg, iv by LC/MS/MS analysis; format: ADME, organism-based; set-up: dose 1 mg/kg, route intravenous; settings: in vivo, read-out: Vdss
# Chain of Sodium/hydrogen exchanger 1 (P19634 whole entry): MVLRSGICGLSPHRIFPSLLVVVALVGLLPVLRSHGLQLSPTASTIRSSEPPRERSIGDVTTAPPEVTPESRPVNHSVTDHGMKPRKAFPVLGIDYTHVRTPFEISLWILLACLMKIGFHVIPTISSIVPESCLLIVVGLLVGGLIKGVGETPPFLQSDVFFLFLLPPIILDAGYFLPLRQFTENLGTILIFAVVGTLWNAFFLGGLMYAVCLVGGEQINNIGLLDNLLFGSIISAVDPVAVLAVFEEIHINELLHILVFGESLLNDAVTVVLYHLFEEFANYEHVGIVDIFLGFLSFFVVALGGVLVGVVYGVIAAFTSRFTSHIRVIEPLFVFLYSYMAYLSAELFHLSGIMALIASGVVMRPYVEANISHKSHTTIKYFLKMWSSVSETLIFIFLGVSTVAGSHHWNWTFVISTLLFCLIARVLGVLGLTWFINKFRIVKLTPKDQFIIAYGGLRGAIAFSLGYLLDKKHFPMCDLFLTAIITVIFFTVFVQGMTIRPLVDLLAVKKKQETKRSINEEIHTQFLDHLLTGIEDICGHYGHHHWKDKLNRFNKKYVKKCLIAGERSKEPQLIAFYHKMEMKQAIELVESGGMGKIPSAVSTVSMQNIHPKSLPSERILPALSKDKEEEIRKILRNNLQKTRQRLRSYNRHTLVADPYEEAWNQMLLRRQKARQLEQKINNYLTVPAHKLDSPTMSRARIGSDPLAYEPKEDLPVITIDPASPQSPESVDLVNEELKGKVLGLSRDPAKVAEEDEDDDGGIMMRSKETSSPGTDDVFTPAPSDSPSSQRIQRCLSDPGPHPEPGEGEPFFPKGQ
Structure (SMILES),IC50 [1],Papp [2],IC50 (Cytochrome P450 2D6),IC50 (Cytochrome P450 2C19),IC50 (Cytochrome P450 3A4),"hepatic extraction ratio at 1 h, 1 µM [3]",IC50 (Cytochrome P450 2C9),"hepatic extraction ratio at 1 h, 1 µM [4]",also measured
N=C(N)NC(=O)c1ccc(C2CCN(C(=O)C3CCCC3)CC2)c(C(F)(F)F)c1,0.064 µM,–,–,–,–,–,–,–,–
N=C(N)NC(=O)c1ccc(C2CCN(C(=O)c3ccc(-c4cnco4)cc3)CC2)c(C(F)(F)F)c1,0.102 µM,–,–,–,–,–,–,–,–
N=C(N)NC(=O)c1ccc(C2CCN(C(=O)c3ccccc3Cl)CC2)c(C(F)(F)F)c1,0.108 µM,–,–,–,–,–,–,–,–
N=C(N)NC(=O)c1ccc(C2CCN(C(=O)c3ccc[nH]3)CC2)c(C(F)(F)F)c1,0.045 µM,–,–,–,–,–,–,–,–
CN(C)S(=O)(=O)c1ccc(C(=O)N2CCC(c3ccc(C(=O)NC(=N)N)cc3C(F)(F)F)CC2)cc1,–,≥ 2 ×10⁻⁶ cm/s,–,–,–,–,–,–,–
N=C(N)NC(=O)c1ccc(C2CCN(C(=O)c3ccc(-n4ccnc4)cc3)CC2)c(C(F)(F)F)c1,0.065 µM,–,–,–,–,–,–,–,–
N=C(N)NC(=O)c1ccc(C2CCN(C(=O)c3ccc(Cl)cc3)CC2)c(C(F)(F)F)c1,0.306 µM,–,–,–,–,–,–,–,–
CC(C)c1ccc(C(=O)NC(=N)N)cc1S(C)(=O)=O [CARIPORIDE],–,–,–,–,–,–,–,–,CL (Rattus norvegicus): 82%; MRT [6]: 24 min; bioavailability [7]: 37%; Vd [8]: 1.3 L/kg
COc1ccc(C(=O)N2CCC(c3ccc(C(=O)NC(=N)N)cc3C(F)(F)F)CC2)cc1,0.132 µM,≥ 2 ×10⁻⁶ cm/s,–,–,–,–,–,–,–
Cc1cc(-n2cccc2)c(S(C)(=O)=O)cc1C(=O)NC(=N)N [ENIPORIDE],–,–,–,–,–,–,–,–,CL (Rattus norvegicus): 28%; MRT [6]: 24 min; bioavailability [7]: 65%; Vd [8]: 0.5 L/kg
CNC(=O)c1ccc(C(=O)N2CCC(c3ccc(C(=O)NC(=N)N)cc3C(F)(F)F)CC2)cc1,0.052 µM,< 2 ×10⁻⁶ cm/s,–,–,–,–,–,–,–
N=C(N)NC(=O)c1ccc(C2CCN(C(=O)C3CC3)CC2)c(C(F)(F)F)c1,–,≥ 2 ×10⁻⁶ cm/s,17 µM,5 µM,16 µM,< 0.056,6 µM,< 0.11,–
N=C(N)NC(=O)c1ccc(C2CCN(C(=O)c3ccc(-c4ccccc4)cc3)CC2)c(C(F)(F)F)c1,4.71 µM,–,–,–,–,–,–,–,–
N=C(N)NC(=O)c1ccc(C2CCN(C(=O)c3ccc(F)cc3)CC2)c(C(F)(F)F)c1,–,≥ 2 ×10⁻⁶ cm/s,> 30 µM,11 µM,6 µM,0.3,8 µM,0.32,–
N=C(N)NC(=O)c1cnn(-c2cccc3ncccc23)c1C1CC1 [ZONIPORIDE],–,–,–,–,–,–,–,–,CL (Rattus norvegicus): 105%; MRT [6]: 36 min; bioavailability [7]: 5%; Vd [8]: 2.8 L/kg
CN(C)C(=O)c1ccc(C(=O)N2CCC(c3ccc(C(=O)NC(=N)N)cc3C(F)(F)F)CC2)cc1,0.05 µM,< 2 ×10⁻⁶ cm/s,–,–,–,–,–,–,–
N=C(N)NC(=O)c1ccc(C2CCN(C(=O)c3cccc(Cl)c3)CC2)c(C(F)(F)F)c1,0.385 µM,–,–,–,–,–,–,–,–
N=C(N)NC(=O)c1ccc(C2CCN(C(=O)c3ccc(C(F)(F)F)cc3)CC2)c(C(F)(F)F)c1,0.32 µM,–,–,–,–,–,–,–,–
CC(C)(C)C(=O)N1CCC(c2ccc(C(=O)NC(=N)N)cc2C(F)(F)F)CC1,0.072 µM,≥ 2 ×10⁻⁶ cm/s,> 30 µM,–,–,–,17 µM,–,CL (Rattus norvegicus): 29%; MRT [6]: 90 min; Vd [8]: 1.8 L/kg
CS(=O)(=O)c1ccccc1C(=O)N1CCC(c2ccc(C(=O)NC(=N)N)cc2C(F)(F)F)CC1,0.058 µM,–,–,–,–,–,–,–,–
N#Cc1ccccc1C(=O)N1CCC(c2ccc(C(=O)NC(=N)N)cc2C(F)(F)F)CC1,0.061 µM,≥ 2 ×10⁻⁶ cm/s,10 µM,16 µM,> 30 µM,< 0.06,4 µM,0.4,–
CC(C)CC(=O)N1CCC(c2ccc(C(=O)NC(=N)N)cc2C(F)(F)F)CC1,0.047 µM,–,–,–,–,–,–,–,–
N=C(N)NC(=O)c1ccc(C2CCN(C(=O)c3ccccc3)CC2)c(C(F)(F)F)c1,0.068 µM,≥ 2 ×10⁻⁶ cm/s,> 30 µM,5 µM,> 30 µM,0.46,7 µM,0.67,–
CS(=O)(=O)c1cccc(C(=O)N2CCC(c3ccc(C(=O)NC(=N)N)cc3C(F)(F)F)CC2)c1,0.06 µM,< 2 ×10⁻⁶ cm/s,> 30 µM,> 30 µM,> 30 µM,0.14,> 30 µM,0.15,–

# Continued by falling IC50 [1], values first:
IC50 [1],Papp [2],IC50 (Cytochrome P450 2D6),IC50 (Cytochrome P450 2C19),IC50 (Cytochrome P450 3A4),"hepatic extraction ratio at 1 h, 1 µM [3]",IC50 (Cytochrome P450 2C9),"hepatic extraction ratio at 1 h, 1 µM [4]",Structure (SMILES),also measured
0.033 µM,–,–,–,–,–,–,–,N=C(N)NC(=O)c1ccc(C2CCN(C(=O)c3cccc(-c4cnco4)c3)CC2)c(C(F)(F)F)c1,–
0.03 µM,< 2 ×10⁻⁶ cm/s,–,–,–,–,–,–,CNS(=O)(=O)c1ccc(C(=O)N2CCC(c3ccc(C(=O)NC(=N)N)cc3C(F)(F)F)CC2)cc1,–
0.029 µM,–,–,–,–,–,–,–,CCCC(=O)N1CCC(c2ccc(C(=O)NC(=N)N)cc2C(F)(F)F)CC1,–
0.029 µM,–,–,–,–,–,–,–,CCC(=O)N1CCC(c2ccc(C(=O)NC(=N)N)cc2S(C)(=O)=O)CC1,–
0.028 µM,≥ 2 ×10⁻⁶ cm/s,> 30 µM,–,0.4 µM,0.39,7 µM,< 0.11,CC(C)C(=O)N1CCC(c2ccc(C(=O)NC(=N)N)cc2C(F)(F)F)CC1,–
0.028 µM,–,–,9 µM,7 µM,–,–,–,N=C(N)NC(=O)c1ccc(N2CCN(C(=O)c3ccc[nH]3)CC2)c(C(F)(F)F)c1 [SABIPORIDE],CL (Rattus norvegicus): 24%; MRT [6]: 78 min; bioavailability [7]: 42%; Vd [8]: 1.3 L/kg
0.027 µM,< 2 ×10⁻⁶ cm/s,–,–,–,0.78,–,0.68,Cc1cc(C(=O)N2CCC(c3ccc(C(=O)NC(=N)N)cc3C(F)(F)F)CC2)nn1C,–
0.026 µM,< 2 ×10⁻⁶ cm/s,12 µM,28 µM,24.5 µM,< 0.056,4 µM,0.24,N=C(N)NC(=O)c1ccc(C2CCN(C(=O)c3ccc(C(N)=O)cc3)CC2)c(C(F)(F)F)c1,–
0.022 µM,–,–,–,–,–,–,–,CC(=O)N1CCC(c2ccc(C(=O)NC(=N)N)cc2S(C)(=O)=O)CC1,–
0.021 µM,< 2 ×10⁻⁶ cm/s,–,–,–,0.11,–,0.27,N=C(N)NC(=O)c1ccc(C2CCN(C(=O)c3ccc(O)cc3)CC2)c(C(F)(F)F)c1,–
0.019 µM,–,–,–,–,–,–,–,COc1cc(C2CCN(C(C)=O)CC2)c(C(F)(F)F)cc1C(=O)NC(=N)N,–
0.019 µM,< 2 ×10⁻⁶ cm/s,> 30 µM,> 30 µM,> 30 µM,0.1,29 µM,0.18,N=C(N)NC(=O)c1ccc(C2CCN(C(=O)c3ccc(O)nc3)CC2)c(C(F)(F)F)c1,–
0.018 µM,< 2 ×10⁻⁶ cm/s,> 30 µM,> 30 µM,> 30 µM,< 0.06,13 µM,0.33,N=C(N)NC(=O)c1ccc(C2CCN(C(=O)c3cccnc3)CC2)c(C(F)(F)F)c1,–
0.018 µM,≥ 2 ×10⁻⁶ cm/s,27 µM,26 µM,> 30 µM,< 0.06,3 µM,0.49,N=C(N)NC(=O)c1ccc(C2CCN(C(=O)c3ccccn3)CC2)c(C(F)(F)F)c1,–
0.018 µM,≥ 2 ×10⁻⁶ cm/s,11 µM,0.06 µM,> 30 µM,0.12,0.4 µM,< 0.11,N=C(N)NC(=O)c1ccc(C2CCN(C(=O)c3ccncc3)CC2)c(C(F)(F)F)c1,–
0.018 µM,< 2 ×10⁻⁶ cm/s,> 30 µM,15 µM,3 µM,< 0.056,25 µM,0.23,Cn1cncc1C(=O)N1CCC(c2ccc(C(=O)NC(=N)N)cc2C(F)(F)F)CC1,–
0.015 µM,< 2 ×10⁻⁶ cm/s,> 30 µM,> 30 µM,–,–,> 30 µM,–,CS(=O)(=O)c1ccc(C(=O)N2CCC(c3ccc(C(=O)NC(=N)N)cc3C(F)(F)F)CC2)cc1,CL (Rattus norvegicus): 66%; bioavailability [7]: 15%
0.015 µM,–,–,–,–,–,–,–,CC(=O)N1CCC(c2cc(C)c(C(=O)NC(=N)N)cc2S(C)(=O)=O)CC1,CL (Rattus norvegicus): 47%; MRT [6]: 21.6 min; bioavailability [7]: 4%; Vd [8]: 1 L/kg
0.014 µM,< 2 ×10⁻⁶ cm/s,> 30 µM,> 30 µM,24 µM,0.07,16 µM,0.24,N=C(N)NC(=O)c1ccc(C2CCN(C(=O)c3ccc(S(N)(=O)=O)cc3)CC2)c(C(F)(F)F)c1,–
0.005 µM,–,–,–,–,–,–,–,CC(=O)N1CCC(c2cc(C)c(C(=O)NC(=N)N)cc2C(F)(F)F)CC1,IC50 [5]: 7 µM
